Format: in vivo, Sprague-Dawley rats
Conditions: 5 mg/kg p.o.
In short: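 8-week-old male WT and CRISPR/Cas9 Slco1b2 KO SD rats, fasted 12 h, given the OATP1B2 probe substrate as a CMC-Na suspension intragastrically. Plasma underwent ethyl acetate liquid–liquid extraction with mebendazole internal standard, then positive-ESI LC–MS/MS. Parameters were derived by non-compartmental analysis.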

decrease of CL/F in KO rats compared with WT rats (KO vs WT rats): 38.5%
decrease of Vd/F in KO rats compared with WT rats (KO vs WT rats): 39.8%
increase of AUC0–24 h in KO rats compared with WT rats (KO vs WT rats): 68.8%
increase of AUC0–inf in KO rats compared with WT rats (KO vs WT rats): 68.8%
AUC(0-inf) (male, Sprague-Dawley, rat, plasma, po, 5 mg/kg, AUC0–inf, Slco1b2 KO male rats, mean ± SD, n = 6): 3440 ± 1050 ng·h/mL
AUC(0-t) (male, Sprague-Dawley, rat, plasma, po, 5 mg/kg, AUC0–t, Slco1b2 KO male rats, mean ± SD, n = 6): 3410 ± 1040 ng·h/mL
CL/F (male, Sprague-Dawley, rat, plasma, po, 5 mg/kg, CL/F, Slco1b2 KO male rats, mean ± SD, n = 6): 26 mL/min/kg
Cmax (male, Sprague-Dawley, rat, plasma, po, 5 mg/kg, Cmax, Slco1b2 KO male rats, mean ± SD, n = 6): 1000 ± 336 ng/mL
MRT last (male, Sprague-Dawley, rat, plasma, po, 5 mg/kg, MRT0–t, Slco1b2 KO male rats, mean ± SD, n = 6): 3.65 ± 0.89 h
Tmax (male, Sprague-Dawley, rat, plasma, po, 5 mg/kg, Tmax, Slco1b2 KO male rats, mean ± SD, n = 6): 2.08 ± 0.97 h
Vd/F (male, Sprague-Dawley, rat, plasma, po, 5 mg/kg, Vd/F, Slco1b2 KO male rats, mean ± SD, n = 6): 6.58 ± 1.9 L/kg
half-life (male, Sprague-Dawley, rat, plasma, po, 5 mg/kg, t1/2, Slco1b2 KO male rats, mean ± SD, n = 6): 2.92 ± 0.43 h
Structure (SMILES): O=C(O)C[C@H](O)C[C@H](O)/C=C/c1c(C2CC2)nc2ccccc2c1-c1ccc(F)cc1 [pitavastatin, Pitavastatin]
